Screens as filed in PubChem.
Compounds with a hit are over-represented: about 1.9% of the library has one in this group of screens.
UBC13 inh: blocks human UBC13 polyubiquitin chain formation. AID 485273. P61088. hit rate 0.47% among 330,000. inhibition, % at 20 µM. TR-FRET; in the data active = inhibition above about 45%, passing the limit was not always enough; inconclusive = no clear call, values can overlap the other calls
Target sequence (P61088 whole entry, looked up): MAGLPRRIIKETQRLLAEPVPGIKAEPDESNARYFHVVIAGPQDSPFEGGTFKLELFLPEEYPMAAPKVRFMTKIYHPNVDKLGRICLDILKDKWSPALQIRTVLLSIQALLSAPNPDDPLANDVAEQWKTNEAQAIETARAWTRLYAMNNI
SR-BI HDL uptake: mouse SR-BI HDL lipid transfer inhibition. hit rate 0.96% among 320,000. inhibition, % at 12.5 µM. AID 488896. Q61009. ldlA[mSR-BI] CHO cells, DiI-HDL uptake fluorescence, 3 h;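 active = mean replicate inhibition of at least 70% and a set share of replicates each scoring 70 or more; inconclusive = meets just one of the two criteria; inactive = fails both criteria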
Target sequence (Q61009 whole entry, looked up): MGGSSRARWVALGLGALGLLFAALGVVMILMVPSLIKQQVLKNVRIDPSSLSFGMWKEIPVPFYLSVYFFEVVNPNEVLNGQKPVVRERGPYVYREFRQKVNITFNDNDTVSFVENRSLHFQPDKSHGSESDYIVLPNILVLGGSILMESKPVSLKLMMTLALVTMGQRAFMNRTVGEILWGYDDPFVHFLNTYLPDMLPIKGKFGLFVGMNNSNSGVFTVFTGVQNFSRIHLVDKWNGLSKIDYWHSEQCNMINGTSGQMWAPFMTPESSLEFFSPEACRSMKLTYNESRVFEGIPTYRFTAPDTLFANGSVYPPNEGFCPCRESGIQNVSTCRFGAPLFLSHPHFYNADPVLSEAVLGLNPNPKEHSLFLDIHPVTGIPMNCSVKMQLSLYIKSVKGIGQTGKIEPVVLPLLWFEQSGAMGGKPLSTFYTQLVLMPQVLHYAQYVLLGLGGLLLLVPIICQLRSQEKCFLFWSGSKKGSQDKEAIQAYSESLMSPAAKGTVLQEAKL
SR-BI uptake up: enhances SR-BI lipid uptake from DiI-HDL; CHO ldlA[mSR-BI] cells, DiI-HDL uptake fluorescence, 3 h; 100 = double the neutral-control signal; activation, % at 12.5 µM; hit rate 0.096% among 320,000; AID 504775;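 active = mean replicate activation of at least 60% and every replicate at or above 60%; inconclusive = mean or all-replicate condition met, but not both; inactive = mean below 60% and not all replicates reaching 60%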
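system = CHO ldlA[mSR-BI] cells, LDL receptor-null, SR-BI overexpressing | medium = Ham's F12 with 0.5% BSA, HEPES 25 mM, pH 7.4 | probe or stimulus = DiI-HDL 10 µg/mL | compound dosing = single-point compound dose | incubation = compound exposure 3 h, 37 °C | technique = DiI fluorescence, bottom read | read-out = cell-associated DiI fluorescence as measure of HDL uptake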
Neddyl block: blocks human cullin neddylation. P61081+Q13564. TR-FRET cullin neddylation, biochemical. hit rate 0.58% among 360,000. inhibition, % at 25 µM. AID 651699; in the data active = inhibition above about 36%
Casp3 UBC13 ctr: counter-screen for UBC13 inhibitors: human caspase-3 inhibition | shares compounds with UBC13 inh | Recombinant caspase-3, Caspase-Glo 3/7 luminescence, 60 min | inhibition, % at 20 µM | hit rate 4% among 1,400 | AID 488856;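 active = mean inhibition across replicates above about 26%, limit read from the data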
UBC13 confirm: confirmation of human UBC13 polyubiquitin inhibitors | shares compounds with UBC13 inh | UBC13 polyubiquitination, TR-FRET, biochemical | inhibition, % at 10 µM | hit rate 68% among 1,400 | AID 488859; in the data active = inhibition above about 45%; inconclusive = no clear call, values can overlap the other calls
Of the large screens only hits and unclear results are named; the others gave an inactive call (follow-up assays come after a bar, where shown).

NC(=S)N=Nc1c(O)n(CCCl)c2ccccc12	UBC13 inh 89.6 | Casp3 UBC13 ctr inactive | UBC13 confirm 84.8
C#CCOCCOCCOCCNc1nc(N2CCN(C(=O)[C@H]([C@@H](C)CC)n3cc(CCCN=C(N)N)nn3)CC2)nc(N2CCN(C(=O)[C@H](C)n3cc(CCCN=C(N)N)nn3)CC2)n1	none (no result: SR-BI HDL uptake, SR-BI uptake up, Neddyl block)
Cc1cc(NC(=O)/C=C/c2ccc(F)cc2)n(-c2nc3ccccc3[nH]2)n1	none
CCOc1cc(/C=N/NC(=O)Cc2ccc(C(F)(F)F)cc2[N+](=O)[O-])ccc1O	none
COC(=O)c1c(-c2ccc(SC)cc2)sc2ccc(OC)cc12	UBC13 inh 50.4 | Casp3 UBC13 ctr inactive | UBC13 confirm inconclusive
Cc1ccc(NC(=O)c2csc(-c3ccccc3)c2C)cc1	none (no result: UBC13 inh)
CC[C@@H](C)[C@@H]1CN([C@@H](CN2CCC[C@H]2CN2C(N)=NC[C@H]2C(C)C)C(C)C)C(=N)N1CCCC1CCCC1	UBC13 inh 52.9 | Casp3 UBC13 ctr inactive | UBC13 confirm 56.4
COc1ccc(-c2oc3ccc(-c4cc(OC)c(OC)c(OC)c4)cc3c2C(=O)c2ccc(OC)nc2)cc1	UBC13 inh inconclusive
CCn1c2ccccc2c2nc3cc(C(=O)O)ccc3nc21	none (no result: UBC13 inh)
CCN1C(=O)c2cccc3c(NC(=O)c4ccc(S(=O)(=O)N(C)C)cc4)ccc1c23	UBC13 inh 62 | Casp3 UBC13 ctr inactive | UBC13 confirm 76
CN1CCN(C2Cc3ccccc3Sc3ccc(Cl)cc32)CC1 (stereo not given)	UBC13 inh 45 | Casp3 UBC13 ctr inactive | UBC13 confirm inactive
CCN1C(=O)c2cccc3c(NC(=O)c4ccc(S(=O)(=O)N5CCOCC5)cc4)ccc1c23	UBC13 inh 70 | Casp3 UBC13 ctr inactive | UBC13 confirm 83
C#CCOCCOCCOCCNc1nc(N2CCN(C(=O)CCCCCCCCCCNC(=O)[C@H]([C@@H](C)CC)n3cc(CCCCCN)nn3)CC2)nc(N2CCN(C(=O)CCCCCCCCCCNC(=O)[C@H](CCCCN)n3cc(CCCC(=O)O)nn3)CC2)n1	UBC13 inh 114 | Casp3 UBC13 ctr inactive | UBC13 confirm 105
CC(=O)c1ccc(OCC(O)CN2CCN(CCN3C(=O)c4cccc5cccc(c45)C3=O)CC2)cc1 (stereo not given)	UBC13 inh 96 | Casp3 UBC13 ctr inactive | UBC13 confirm 103
CCOC(=O)CSc1c(-c2cccs2)[nH]c2ccccc12	none
C#CCOCCOCCOCCNc1nc(N2CCN(C(=O)CCCCCCCCCCNC(=O)[C@H](CO)n3cc(CCCSC)nn3)CC2)nc(N2CCN(C(=O)CCCCCCCCCCNC(=O)[C@@H]([C@H](C)O)n3cc(C)nn3)CC2)n1	none (no result: SR-BI HDL uptake, SR-BI uptake up, Neddyl block)
Cc1cccc([N+](=O)[O-])c1NC(=O)COC(=O)c1nc2nccc(C)n2n1	none
Cc1ccc(NC(=S)NC(=O)CC2CC(C)(C)OC2=O)cc1 (stereo not given)	none
Oc1c(C(c2cccs2)N2CCN(c3cccc(Cl)c3)CC2)sc2ncnn12 (stereo not given)	UBC13 inh 52.7 | Casp3 UBC13 ctr inactive | UBC13 confirm inactive
OC(c1cc(C(F)(F)F)nc2c(C(F)(F)F)cccc12)C1CCCCN1 (stereo not given)	UBC13 inh 68 | Casp3 UBC13 ctr inactive | UBC13 confirm 49
CCc1nnc(NC(=O)CC(C)c2ccccc2)s1 (stereo not given)	none
CCOC(=O)N1CCN(C(=O)c2cc(COc3c(F)cccc3F)on2)CC1	none
Nc1nc2ccccc2cc1S(=O)(=O)c1ccccc1	none (not shown: Neddyl block)
Cc1ccc(N(C(=O)c2snc(C(N)=O)c2N)C(C(=O)NC2CCCC2)c2ccc(C)o2)cc1 (stereo not given)	UBC13 inh 64.3 (not shown: Neddyl block) | Casp3 UBC13 ctr inactive | UBC13 confirm 70.9
Brc1ccc2nc(-c3ccco3)c(CC3CCCCC3)n2c1	none (no result: UBC13 inh, SR-BI HDL uptake, SR-BI uptake up)
O=C(CCCCCn1c(=O)[nH]c2ccccc2c1=O)NCCCN1CCN(c2ccccc2F)CC1	UBC13 inh 63.2 | Casp3 UBC13 ctr inactive | UBC13 confirm 53.1
CC1CC(C)CN(CCCNC(=O)C2CCN(c3ncnc4c3sc3cccc(F)c34)CC2)C1 (stereo not given)	UBC13 inh 48 (no result: SR-BI HDL uptake, SR-BI uptake up, Neddyl block) | Casp3 UBC13 ctr inactive | UBC13 confirm 54
CN(C)CCCN(C(=O)c1ccc(S(=O)(=O)N2CCCC2)cc1)c1nc2ccc(Br)cc2s1	UBC13 inh 70 | Casp3 UBC13 ctr inactive | UBC13 confirm 97
NC(=S)Nc1nc2ccccc2[nH]c1=O	UBC13 inh 59.8 (no result: SR-BI HDL uptake, SR-BI uptake up, Neddyl block) | Casp3 UBC13 ctr inactive | UBC13 confirm 63.6
Cc1c(C)n(Cc2ccccc2)c2ncnc(N)c12	UBC13 inh 59 | Casp3 UBC13 ctr inactive | UBC13 confirm 61
NC(=S)NN=Cc1cc(-c2cccc(N)c2)ccn1	none (no result: UBC13 inh, SR-BI HDL uptake, SR-BI uptake up)
CC(C)(C)c1ccc(C(=O)NNC(=O)c2ccccc2Br)cc1	none
CCOC(=O)c1c(-c2ccccc2)oc2ccc(OCC(O)CNCCN(C)C)cc12 (stereo not given)	UBC13 inh 53 (not shown: Neddyl block) | Casp3 UBC13 ctr inactive | UBC13 confirm 56
Cc1ccc2[nH]c(=O)c(NC(N)=S)nc2c1	UBC13 inh 71.0 | Casp3 UBC13 ctr inactive | UBC13 confirm 84.8
CCOC(=O)c1cc(-c2ccncc2)nc2c1c(C)nn2C	UBC13 inh 113.2 (not shown: Neddyl block) | Casp3 UBC13 ctr inactive | UBC13 confirm inconclusive
CC(Nc1nc(-c2ccc(F)cc2)cs1)c1nc2cc(Cl)c(N3CCCCC3)cc2n1CCOCCO (stereo not given)	none
CCCCN1C(=O)C(CC(=O)NCc2ccco2)CC(C(=O)N2CCOCC2)=C1C (stereo not given)	none (no result: UBC13 inh, SR-BI HDL uptake, SR-BI uptake up)
CNc1ncnc2c1ncn2[C@H]1CN(CCN2CCOCC2)C[C@@H](CO)O1	none (no result: UBC13 inh, SR-BI HDL uptake, SR-BI uptake up)
COc1cc(/C=C2/SC(=Nc3ccc(O)cc3)NC2=O)cc(OC)c1O	UBC13 inh 48.0 | Casp3 UBC13 ctr inactive | UBC13 confirm 46.7
Cc1ccc(CS(=O)(=O)c2ncc(Cl)c(C(=O)Nc3nnc(C(C)C)s3)n2)cc1	UBC13 inh 50.2 | Casp3 UBC13 ctr inactive | UBC13 confirm 63.2
Cc1cccc(N(C(=O)c2snc(C(N)=O)c2N)C(C(=O)NC2CCCC2)c2ccc(C)o2)c1 (stereo not given)	UBC13 inh 54.6 | Casp3 UBC13 ctr inactive | UBC13 confirm inactive
COc1ccc(/C(C)=N\Nc2nc(-c3ccc(Cl)cc3)cc(C(F)(F)F)n2)cc1OC	none
CC(C)=CCc1c(O)cc(O)c2c(=O)c(O[C@@H]3O[C@@H](C)[C@H](O)[C@@H](O)[C@H]3O)c(-c3ccc(O)cc3)oc12	UBC13 inh 86 | Casp3 UBC13 ctr inactive | UBC13 confirm 78
CCCC(C(=O)NC(C)(C)C)N(C(=O)c1snc(C(N)=O)c1N)c1ccc2c(c1)OCCO2 (stereo not given)	UBC13 inh 65.0 | Casp3 UBC13 ctr inactive | UBC13 confirm 85.5
COc1ccc(-c2csc(NC(=O)CSC(C)C(=O)Nc3cc(C)on3)n2)cc1OC (stereo not given)	none
COc1cccc(NC(=O)CN2C(=O)NC(C)(c3ccc(C)cc3)C2=O)c1 (stereo not given)	none
c1ccc(CCCCN2C(Nc3ccccc3)=NC[C@@H]2Cc2ccccc2)cc1	UBC13 inh 49 | Casp3 UBC13 ctr inactive | UBC13 confirm inactive
COC(=O)c1c(-c2ccc(OC)cc2)oc2ccc(-c3cc(OC)c(OC)c(OC)c3)cc12	UBC13 inh 52 | Casp3 UBC13 ctr inactive | UBC13 confirm inconclusive
OCC1OC(n2ccc3c(SCc4ccccc4)ncnc32)C(O)C1O (stereo not given)	none (no result: UBC13 inh)
